Laboratory results as given in ChEMBL document CHEMBL1142929, “The use of aminoglycoside derivatives to study the mechanism of aminoglycoside 6'-N-acetyltransferase and the role of 6'-NH2 in antibacterial activity” (2007).
The source made the active and inactive calls. No cut-off for these calls is given here.

Key:
Enterococcus faecium = assay: Inhibition of Enterococcus faecium aminoglycoside 6'-N-acetyltransferase
Escherichia coli [1] = assay: Antimicrobial activity against Escherichia coli MG1655 by dilution method; type: functional
Outline: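 MIC by standard broth dilution: overnight MG1655 cultures in LB (aminoglycoside-sensitive strain) diluted 100-fold, growth read as OD at 600 nm.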

Escherichia coli [2] = assay: Antibacterial activity against kanamycin-resistant Escherichia coli JR67 at 30 ug/disc […]; type: functional, organism-based
Escherichia coli [3] = assay: Antibacterial activity against kanamycin-resistant Escherichia coli pETAACWT at 30 ug/disc […]; type: functional, organism-based
Escherichia coli [4] = assay: Antibacterial activity against gentamycin-resistant Escherichia coli JR88 at 30 ug/disc […]; type: functional, organism-based
Escherichia coli [5] = assay: Antibacterial activity against kanamycin-resistant Escherichia coli JR66 at 30 ug/disc […]; type: functional, organism-based
Staphylococcus aureus = assay: Antibacterial activity against Staphylococcus aureus at 30 ug/disc […]; type: functional, organism-based; conditions: in the assay text read “paper disc method” for “dilution method”
Outline: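 Disc diffusion on LB solid medium with 30 µg compound per paper disc; growth inhibition of the S. aureus strain (sensitive to usual antibiotics) scored visually.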

Escherichia coli [6] = assay: Antibacterial activity against kanamycin-resistant Escherichia coli pSF815A-1 at 30 ug/disc […]; type: functional, organism-based

SMILES	Activity (Enterococcus faecium)	MIC (Escherichia coli [1])	Activity (Escherichia coli [2])	Activity (Escherichia coli [3])	Activity (Escherichia coli [4])	Activity (Escherichia coli [5])	Activity (Staphylococcus aureus)	Activity (Escherichia coli [6])
NCC(=O)NC[C@H]1O[C@H](O[C@H]2[C@H](O)[C@@H](O)[C@H](N)C[C@@H]2N)[C@H](N)[C@@H](O)[C@@H]1O	inactive	< 50 µg/mL	inactive	inactive	inactive	inactive	inactive	–
[N-]=[N+]=NCC(=O)NC[C@H]1O[C@H](O[C@H]2[C@H](O)[C@@H](O)[C@H](N)C[C@@H]2N)[C@H](N)[C@@H](O)[C@@H]1O	inactive	–	inactive	inactive	inactive	inactive	inactive	–
N[C@H]1[C@@H](O[C@H]2[C@H](O)[C@@H](O)[C@H](N)C[C@@H]2N)O[C@H](CNC(=O)Cc2cccc3ccccc23)[C@@H](O)[C@@H]1O	inactive	–	inactive	inactive	inactive	inactive	inactive	–
N[C@H]1[C@@H](O[C@H]2[C@H](O)[C@@H](O)[C@H](N)C[C@@H]2N)O[C@H](CNC(=O)CO)[C@@H](O)[C@@H]1O	inactive	< 25 µg/mL	inactive	inactive	inactive	inactive	inactive	–
N[C@H]1[C@@H](O[C@H]2[C@H](O)[C@@H](O)[C@H](N)C[C@@H]2N)O[C@H](CNC(=O)c2ccccc2)[C@@H](O)[C@@H]1O	inactive	–	inactive	inactive	inactive	inactive	inactive	inactive
NC[C@H]1O[C@H](O[C@H]2[C@H](O)[C@@H](O)[C@H](N)C[C@@H]2N)[C@H](N)[C@@H](O)[C@@H]1O [NEAMINE]	–	< 6.25 µg/mL	–	–	–	–	–	–
C#CCC(=O)NC[C@H]1O[C@H](O[C@H]2[C@H](O)[C@@H](O)[C@H](N)C[C@@H]2N)[C@H](N)[C@@H](O)[C@@H]1O	inactive	–	inactive	inactive	inactive	inactive	inactive	–
N[C@H]1[C@@H](O[C@H]2[C@H](O)[C@@H](O)[C@H](N)C[C@@H]2N)O[C@H](CNC(=O)CS)[C@@H](O)[C@@H]1O	inactive	–	inactive	inactive	inactive	inactive	inactive	–
NCCC(=O)NC[C@H]1O[C@H](O[C@H]2[C@H](O)[C@@H](O)[C@H](N)C[C@@H]2N)[C@H](N)[C@@H](O)[C@@H]1O	inactive	–	inactive	inactive	inactive	inactive	inactive	–
